From ChEMBL document CHEMBL2040833, “Metabolism-based synthesis, biologic evaluation and SARs analysis of O-methylated analogs of quercetin as thrombin inhibitors” (Eur J Med Chem, 2012)

Tests used:
[1] = molecular target: Thrombin (Oryctolagus cuniculus) (UniProt Q28731); test: Inhibition of thrombin in New Zealand rabbit plasma assessed as thrombin time at 100 uM after 3 mins by coagulometry
In short: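 Using citrated rabbit platelet-poor plasma, 40 µl PPP was held 3 min at 37 °C, then 40 µl thrombin solution and 20 µl sample (in 80% ethanol) were added for 3 min at 37 °C. Clotting time was measured by coagulometer with a commercial kit, and prolongation was scored.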

[2] = molecular target: Thrombin (Oryctolagus cuniculus) (UniProt Q28731); test: Inhibition of thrombin in New Zealand rabbit plasma assessed as fibrinogen level at 100 uM by coagulometry
In short: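 Citrated rabbit platelet-poor plasma (3000 rpm 10 min). 10 µl PPP incubated with 90 µl imidazole buffer 3 min at 37 °C, then 50 µl FIB agent and 10 µl sample (in 80% ethanol) added; fibrinogen content read on coagulometer with commercial kit; reduction in FIB content scored.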

[3] = molecular target: Thrombin (Oryctolagus cuniculus) (UniProt Q28731); test: Inhibition of thrombin in New Zealand rabbit plasma assessed as activated partial thromboplastin time at 100 uM after 3 mins by coagulometry
In short: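 Sample in 80% ethanol; 10 µl sample and 50 µl PPP incubated with 50 µl APTT-activating agent 3 min at 37 °C, then 50 µl CaCl2 added; clotting time by coagulometer with commercial kit; prolongation scored.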

[4] = molecular target: Thrombin (Oryctolagus cuniculus) (UniProt Q28731); test: Inhibition of thrombin in New Zealand rabbit plasma assessed as prothrombin time at 100 uM by coagulometry
In short: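 40 µl PPP preincubated 3 min at 37 °C, then 40 µl thromboplastin agent plus 20 µl sample (in 80% ethanol) added; clotting read by coagulometer with commercial kit; activity expressed as INR increase.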

SMILES	TT [1]	Activity [2]	APTT [3]	PT [4]
COc1cc(O)cc2oc(-c3ccc(O)c(O)c3)c(O)c(=O)c12	19.4 s	5 g/L	49.2 s	7.6 s
COc1ccc(-c2oc3cc(O)cc(OC)c3c(=O)c2O)cc1OC	15.9 s	7.9 g/L	49.3 s	5.1 s
COc1ccc(-c2oc3cc(O)cc(O)c3c(=O)c2O)cc1OC	9.9 s	6.6 g/L	58.7 s	5.8 s
COc1cc(O)c2c(=O)c(O)c(-c3ccc(OC)c(O)c3)oc2c1	14.8 s	5.9 g/L	46.2 s	7.4 s
COc1cc(O)c2c(=O)c(OC)c(-c3ccc(OC)c(OC)c3)oc2c1	14.2 s	8.4 g/L	42.4 s	5.4 s
COc1cc(-c2oc3cc(O)cc(O)c3c(=O)c2O)ccc1O	20.5 s	5.4 g/L	82.3 s	5.3 s
COc1cc(OC)c2c(=O)c(O)c(-c3ccc(O)c(O)c3)oc2c1	21.8 s	5.1 g/L	67.6 s	6.9 s
COc1cc(OC)c2c(=O)c(OC)c(-c3ccc(OC)c(OC)c3)oc2c1	11.6 s	8.9 g/L	40.3 s	5.2 s
COc1ccc(-c2oc3cc(O)cc(O)c3c(=O)c2O)cc1O	16.6 s	7.5 g/L	49.8 s	6.9 s
O=c1c(O)c(-c2ccc(O)c(O)c2)oc2cc(O)cc(O)c12	19.2 s	5.8 g/L	30.3 s	6.2 s
COc1cc(O)c2c(=O)c(OC)c(-c3ccc(OC)c(O)c3)oc2c1	14.9 s	5.3 g/L	61.7 s	6 s
COc1c(-c2ccc(O)c(O)c2)oc2cc(O)cc(O)c2c1=O	22.9 s	4.7 g/L	50.2 s	4.8 s
COc1cc(O)c2c(=O)c(OC)c(-c3ccc(O)c(O)c3)oc2c1	22.5 s	7.3 g/L	54.7 s	7.3 s
COc1c(-c2ccc(O)c(O)c2)oc2cc(O)cc(OC)c2c1=O	20 s	5.4 g/L	63.7 s	5.7 s
COc1cc(O)c2c(=O)c(O)c(-c3ccc(O)c(O)c3)oc2c1	23 s	5.4 g/L	72.6 s	6.8 s
COc1cc(-c2oc3cc(O)cc(OC)c3c(=O)c2O)ccc1O	22.3 s	6.2 g/L	57.6 s	5.8 s
